Measurements published in ChEMBL document CHEMBL5329221, “A covalent fragment-based strategy targeting a novel cysteine to inhibit activity of mutant EGFR kinase” (RSC Med Chem, 2023).
The source made the active and inactive calls. No cut-off for these calls is given here.

What was measured:
[1] = tested on: Epidermal growth factor receptor (Homo sapiens), P00533 [L858R,C775S]; assay: Binding affinity to N-terminal His6-tagged human EGFR L858R/C775S mutant expressed in Sf9 cells at pH 7.4 assessed as covalent adduct at +277 Da formation at 0.3 to 1 uM incubated for 1 hrs by LC-MS analysis; conditions: dose 0.3-1 µM
In short: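 EGFR (694-1022) L858R or L858R/C775S as N-terminal His-GST fusions from Sf9 cells, purified by Ni affinity then SEC. Each protein at 0.5 mg/ml was incubated with compound (0.3, 1 or 3 µM) in 20 mM Tris-HCl pH 7.5, 150 mM NaCl, 1 mM TCEP, 5% glycerol, 1 h at room temperature. SDS was added to 1% final, samples boiled 95°C 10 min, then UHPLC-MS.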

[2] = biological target: Epidermal growth factor receptor (Homo sapiens, UniProt P00533, C797S/L858R/T790M); assay: Inhibition of N-terminal His6-tagged human EGFR L858R/T790M/C797S mutant expressed in Sf9 cells assessed as decrease in substrate phosphorylation using Srctide as substrate preincubated for 20 mins followed by substrate addition in presence of 5uM of ATP and measured after 45 mins by microplate reader analysis
[3] = tested on: Epidermal growth factor receptor (Homo sapiens), P00533 [UNDEFINED MUTATION]; assay: Inhibition of human EGFR d746-750/T790M/C797S mutant assessed as decrease in substrate phosphorylation using Srctide as substrate preincubated for 15 mins followed by substrate addition in presence of 1mM of ATP and measured after 45 mins by microplate reader analysis; conditions: time 60.0 min
In short: (§1)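 Compound at 1 µM final, 15 min preincubation with mutant EGFR in mutant-EGFR buffer (5 mM MgCl2, 1 mM MnCl2) at 200 ng/mL for T790M/C797S/L858R, 180 ng/mL for d746-750/T790M, and 350 ng/mL for d746-750/T790M/C797S. Then 1 mM ATP plus 1.5 µM Srctide for 45 min. Mobility-shift read.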

[4] = tested on: Epidermal growth factor receptor (Homo sapiens), P00533 [UNDEFINED MUTATION]; assay: Inhibition of human EGFR d746-750/T790M mutant assessed as decrease in substrate phosphorylation using Srctide as substrate preincubated for 15 mins followed by substrate addition in presence of 1mM of ATP and measured after 45 mins by microplate reader analysis; conditions: time 60.0 min; in short: as §1
[5] = tested on: Epidermal growth factor receptor (Homo sapiens), P00533 [L858R,T790M]; assay: Inhibition of human EGFR T790M/L858R mutant assessed as decrease in substrate phosphorylation using Srctide as substrate preincubated for 15 mins followed by substrate addition in presence of 1mM of ATP and measured after 45 mins by microplate reader analysis; conditions: time 60.0 min
In short: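 Panel format: compound at 1 µM final was preincubated 15 min with kinase in 20 mM HEPES pH 7.4, 5 mM MgCl2, 1 mM MnCl2, 0.003% Brij-35, 0.004% Tween-20, 2 mM DTT. ATP (1 mM) and Srctide (1.5 µM) were then added for 45 min. EDTA stop; mobility-shift read, ex 488/em 530 nm.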

[6] = biological target: T1, Tyrosine-protein kinase JAK3 (Homo sapiens) (UniProt P52333); assay: Inhibition of human JAK3 assessed as decrease in substrate phosphorylation using Srctide as substrate preincubated for 15 mins followed by substrate addition in presence of 1mM of ATP and measured after 45 mins by microplate reader analysis; conditions: time 60.0 min
T1 sequence (whole entry): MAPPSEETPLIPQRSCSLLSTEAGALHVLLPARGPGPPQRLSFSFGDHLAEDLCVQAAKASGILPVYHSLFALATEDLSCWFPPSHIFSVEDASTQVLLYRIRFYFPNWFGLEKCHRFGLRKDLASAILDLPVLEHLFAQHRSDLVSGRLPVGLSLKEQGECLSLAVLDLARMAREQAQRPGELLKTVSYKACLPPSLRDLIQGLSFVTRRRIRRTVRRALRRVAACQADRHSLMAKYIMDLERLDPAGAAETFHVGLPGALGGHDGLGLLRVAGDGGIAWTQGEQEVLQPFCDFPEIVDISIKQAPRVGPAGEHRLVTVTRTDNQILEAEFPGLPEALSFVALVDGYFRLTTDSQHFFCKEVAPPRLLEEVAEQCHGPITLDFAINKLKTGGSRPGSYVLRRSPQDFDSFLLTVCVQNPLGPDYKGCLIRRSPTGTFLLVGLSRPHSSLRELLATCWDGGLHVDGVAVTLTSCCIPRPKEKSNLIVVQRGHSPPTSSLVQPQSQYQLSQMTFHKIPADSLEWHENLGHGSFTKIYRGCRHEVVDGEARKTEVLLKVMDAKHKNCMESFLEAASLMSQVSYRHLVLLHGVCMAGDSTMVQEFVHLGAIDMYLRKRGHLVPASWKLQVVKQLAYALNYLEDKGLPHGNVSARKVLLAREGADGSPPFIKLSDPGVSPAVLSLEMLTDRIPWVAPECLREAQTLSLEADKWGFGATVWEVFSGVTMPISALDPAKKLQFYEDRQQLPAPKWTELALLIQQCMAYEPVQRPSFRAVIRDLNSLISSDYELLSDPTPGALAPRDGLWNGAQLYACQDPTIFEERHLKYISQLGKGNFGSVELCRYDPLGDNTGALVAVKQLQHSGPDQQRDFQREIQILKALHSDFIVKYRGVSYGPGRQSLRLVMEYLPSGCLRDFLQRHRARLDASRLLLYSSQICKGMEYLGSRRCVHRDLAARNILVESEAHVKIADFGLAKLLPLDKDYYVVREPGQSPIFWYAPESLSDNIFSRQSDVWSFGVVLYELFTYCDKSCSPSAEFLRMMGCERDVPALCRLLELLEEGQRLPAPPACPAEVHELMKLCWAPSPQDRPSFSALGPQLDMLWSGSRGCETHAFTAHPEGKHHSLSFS
In short: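 JAK3 at 50 ng/mL was preincubated 15 min with 1 µM compound in 100 mM HEPES pH 7.4, 0.003% Brij-35, 0.004% Tween-20, 1 mM DTT. Then 1 mM ATP, 1.5 µM Srctide and 10 mM MgCl2 were added for 45 min. Mobility-shift read.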

## C=CC(=O)Nc1cc(-c2cn(C)c3ccccc23)ncn1
[1]
  Activity: Active
[2]
  IC50: 239 nM
[3]
  inhibition: > 80%
[4]
  inhibition: > 80%
[5]
  inhibition: > 80%
[6]
  inhibition: 74.2%
